Assay results taken from ChEMBL document CHEMBL4480462, “HPLC-Based Activity Profiling for Antiprotozoal Compounds in the Endemic Iranian Medicinal Plant Helichrysum oocephalum” (J Nat Prod, 2019).
Each block holds one compound with its values, some of them ahead of it.

Key:
Leishmania donovani = assay: Antileishmanial activity against Leishmania donovani MHOM-ET-67/L82 axenic amastigotes after 70 hrs by resazurin staining based fluorescence assay; type: functional, organism-based; settings: MHOM-ET-67/L82, 70 h
Procedure, shortened: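 Axenically grown amastigotes of strain MHOM-ET-67/L82 were exposed to serial drug dilutions of 11 3-fold steps spanning 100 to 0.001 μg/mL, with miltefosine as reference. IC50 was obtained by linear regression. Each assay was run singly and repeated at least twice, and the reported value is the average of two independent assays.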

[1] = Selectivity index, ratio of IC50 for rat L6 cells to IC50 for axenic amastigotes
Procedure, shortened: (§1)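 The selectivity index is the IC50 in L6 cells divided by the IC50 in the named parasite. Each IC50 comes from 11-step 3-fold dilution series (100 to 0.001 μg/mL) fitted by linear regression and averaged over two independent assays.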

Plasmodium falciparum = assay: Antiplasmodial activity against Plasmodium falciparum NF54 infected in human erythrocytes assessed as reduction in [3H]-hypoxanthine incorporation pretreated for 48 hrs followed by [3H]-hypoxanthine addition measured after 24 hrs by liquid scintillation counting method; type: functional, organism-based
Procedure, shortened: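 Erythrocytic-stage NF54 parasites were tested over 11 3-fold serial dilutions from 100 to 0.001 μg/mL, with chloroquine as reference. IC50 was derived by linear regression. Runs were single and repeated at least twice, and the value given is the mean of two independent assays.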

L6 = assay: Cytotoxicity against rat L6 cells; type: cell-based
Procedure, shortened: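 Rat skeletal myoblast L6 cells were exposed to 11 3-fold serial drug dilutions covering 100 to 0.001 μg/mL, with podophyllotoxin as reference. IC50 was calculated by linear regression. Runs were single and repeated at least two times, and the figure is the mean of two independent assays.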

[2] = Selectivity index, ratio of IC50 for rat L6 cells to IC50 for Plasmodium falciparum NF54 infected in human erythrocytes; type: toxicity, cell-based; settings: read-out: Ratio IC50; procedure, shortened: as §1

SMILES: CC(=O)c1c(O)c(Cc2c(O)c(C)c(C)oc2=O)c(O)c2c1OC(C)(C)C=C2
IC50 (Leishmania donovani): 1.8 µM
Ratio IC50 [1]: 29.7
IC50 (Plasmodium falciparum): 11.3 µM
IC50 (L6): 53.1 µM
selectivity ratio [2]: 4.7

SMILES: CCC1=C(C)C(=O)C2(Cc3c(O)c(CC=C(C)C)c(O)c(C(=O)C(C)C)c3O2)O1 (configuration not stated)
IC50 (Leishmania donovani): 6 µM
Ratio IC50 [1]: 7.2
IC50 (Plasmodium falciparum): 18 µM
IC50 (L6): 43 µM
selectivity ratio [2]: 2.1

SMILES: CCc1oc(=O)c(Cc2c(O)c(CC=C(C)CCC=C(C)C)c(O)c(C(=O)C(C)CC)c2O)c(O)c1C (configuration not stated)
IC50 (Leishmania donovani): 5.6 µM
Ratio IC50 [1]: 6.4
IC50 (Plasmodium falciparum): 1.2 µM
IC50 (L6): 36.3 µM
selectivity ratio [2]: 15.7

SMILES: CC(=O)c1c(O)c(CC=C(C)CCC=C(C)C)c(O)c2c1OC1(C2)OC(C)=C(C)C1=O (configuration not stated)
IC50 (Leishmania donovani): 2.8 µM
Ratio IC50 [1]: 15.6
IC50 (Plasmodium falciparum): 23.9 µM
IC50 (L6): 43.4 µM
selectivity ratio [2]: 2.2

SMILES: CC(C)=CCCC(C)=CCc1c(O)c2c(c(C(=O)C(C)C)c1O)OC1(C2)OC(C)=C(C)C1=O (configuration not stated)
IC50 (Leishmania donovani): 2.2 µM
Ratio IC50 [1]: 8.5
IC50 (Plasmodium falciparum): 7.2 µM
IC50 (L6): 18.8 µM
selectivity ratio [2]: 5.5

SMILES: CCc1oc(=O)c(Cc2c(O)c(CC=C(C)C)c(O)c(C(=O)C(C)CC)c2O)c(O)c1C (configuration not stated)
IC50 (Leishmania donovani): 16.8 µM
Ratio IC50 [1]: 2.25
IC50 (Plasmodium falciparum): 2.5 µM
IC50 (L6): 37.8 µM
selectivity ratio [2]: 5.36

SMILES: CCC(=O)c1c(O)c(CC=C(C)C)c(O)c2c1OC1(C2)OC(C)=C(C)C1=O (configuration not stated)
IC50 (Leishmania donovani): 7.1 µM
Ratio IC50 [1]: 6.2
IC50 (Plasmodium falciparum): 31.7 µM
IC50 (L6): 44.1 µM
selectivity ratio [2]: 0.8

SMILES: CC(C)=CCc1c(O)c2c(c(C(=O)C(C)C)c1O)OC1(C2)OC(C)=C(C)C1=O (configuration not stated)
IC50 (Leishmania donovani): 1.9 µM
Ratio IC50 [1]: 10.5
IC50 (Plasmodium falciparum): 22.7 µM
IC50 (L6): 20.1 µM
selectivity ratio [2]: 1.9

SMILES: CCc1oc(=O)c(Cc2c(O)c(Cc3c(O)c(C)c(CC)oc3=O)c(O)c(C(=O)C(C)C)c2O)c(O)c1C
IC50 (Leishmania donovani): 2.5 µM
Ratio IC50 [1]: 22.9
IC50 (Plasmodium falciparum): 8.6 µM
IC50 (L6): 57.6 µM
selectivity ratio [2]: 4.4

SMILES: CCC(C)C(=O)c1c(O)c(CC=C(C)C)c(O)c(Cc2c(O)c(C)c(C)oc2=O)c1O (configuration not stated)
IC50 (Leishmania donovani): 4.8 µM
Ratio IC50 [1]: 11.5
IC50 (Plasmodium falciparum): 5.5 µM
IC50 (L6): 55.5 µM
selectivity ratio [2]: 7.9

SMILES: Cc1oc(=O)c(Cc2c(O)c(C)c(C)oc2=O)c(O)c1C
IC50 (Leishmania donovani): 15.7 µM
Ratio IC50 [1]: 1.7
IC50 (Plasmodium falciparum): 22.3 µM
IC50 (L6): 26.5 µM
selectivity ratio [2]: 2.5

SMILES: CCC(C)C(=O)c1c(O)c(CC=C(C)C)c(O)c2c1OC1(C2)OC(C)=C(C)C1=O (configuration not stated)
IC50 (Leishmania donovani): 1.7 µM
Ratio IC50 [1]: 7.6
IC50 (Plasmodium falciparum): 7.6 µM
IC50 (L6): 13.2 µM
selectivity ratio [2]: 4.8

SMILES: CCc1oc(=O)c(Cc2c(O)c(CC=C(C)CCC=C(C)C)c(O)c(C(=O)C(C)C)c2O)c(O)c1C
IC50 (Leishmania donovani): 2.7 µM
Ratio IC50 [1]: 15
IC50 (Plasmodium falciparum): 3.8 µM
IC50 (L6): 39.7 µM
selectivity ratio [2]: 11.3

SMILES: CCC1=C(C)C(=O)C2(Cc3c(O)c(CC=C(C)C)c(O)c(C(C)=O)c3O2)O1 (configuration not stated)
IC50 (Leishmania donovani): 5.8 µM
Ratio IC50 [1]: 9.5
IC50 (Plasmodium falciparum): 23.1 µM
IC50 (L6): 55.1 µM
selectivity ratio [2]: 2.3

SMILES: CCc1oc(=O)c(Cc2c(O)c(CC=C(C)C)c(O)c(C(=O)C(C)C)c2O)c(O)c1C
IC50 (Leishmania donovani): 13.7 µM
Ratio IC50 [1]: 3.8
IC50 (Plasmodium falciparum): 7.4 µM
IC50 (L6): 52.2 µM
selectivity ratio [2]: 7.6

SMILES: CCCCCCCCCCCCCCCCOP(=O)([O-])OCC[N+](C)(C)C [MILTEFOSINE]
IC50 (Leishmania donovani): 0.285 µM

SMILES: COc1cc([C@@H]2c3cc4c(cc3[C@H](O)[C@H]3COC(=O)[C@H]23)OCO4)cc(OC)c1OC [PODOFILOX]
IC50 (L6): 0.005 µM

Continued by falling IC50 (Plasmodium falciparum), values first:

IC50 (Plasmodium falciparum): 18.1 µM
SMILES: CCc1oc(=O)c(Cc2c(O)c(C)c(C)oc2=O)c(O)c1C
IC50 (Leishmania donovani): 15.5 µM
Ratio IC50 [1]: 2.8
IC50 (L6): 43.9 µM
selectivity ratio [2]: 3.4

IC50 (Plasmodium falciparum): 14.6 µM
SMILES: CC(=O)c1c(O)c(CC=C(C)C)c(O)c2c1OC1(C2)OC(C)=C(C)C1=O (configuration not stated)
IC50 (Leishmania donovani): 5.1 µM
Ratio IC50 [1]: 11.1
IC50 (L6): 56.3 µM
selectivity ratio [2]: 3.9

IC50 (Plasmodium falciparum): 9.3 µM
SMILES: CCc1oc(=O)c(Cc2c(O)c3c(c(C(=O)C(C)C)c2O)OC(C)(CCC=C(C)C)C=C3)c(O)c1C (racemic)
IC50 (Leishmania donovani): 1.9 µM
Ratio IC50 [1]: 11.2
IC50 (L6): 21.4 µM
selectivity ratio [2]: 2.3

IC50 (Plasmodium falciparum): 8.9 µM
SMILES: CCc1oc(=O)c(Cc2c(O)c(C)c(CC)oc2=O)c(O)c1C [HELIPYRONE]
IC50 (Leishmania donovani): 14.9 µM
Ratio IC50 [1]: 3.6
IC50 (L6): 54.3 µM
selectivity ratio [2]: 5.4

IC50 (Plasmodium falciparum): 8 µM
SMILES: CC(C)=CCc1c(O)c(Cc2c(O)c(C)c(C)oc2=O)c(O)c(C(=O)C(C)C)c1O
IC50 (Leishmania donovani): 5.8 µM
Ratio IC50 [1]: 10.4
IC50 (L6): 61.1 µM
selectivity ratio [2]: 5.5

IC50 (Plasmodium falciparum): 7.12 µM
SMILES: CCc1oc(=O)c(Cc2c(O)c(C(=O)C(C)C)c(O)c3c2O[C@@]2(C)CC[C@@H]4[C@H]2[C@H]3C4(C)C)c(O)c1C
IC50 (Leishmania donovani): 2 µM
Ratio IC50 [1]: 6
IC50 (L6): 12 µM
selectivity ratio [2]: 1.7

IC50 (Plasmodium falciparum): 5.7 µM
SMILES: CC(C)=CCCC(C)=CCc1c(O)c(Cc2c(O)c(C)c(C)oc2=O)c(O)c(C(=O)C(C)C)c1O
IC50 (Leishmania donovani): 3.1 µM
Ratio IC50 [1]: 12.3
IC50 (L6): 38.4 µM
selectivity ratio [2]: 9.6

IC50 (Plasmodium falciparum): 2.6 µM
SMILES: CCC(C)C(=O)c1c(O)c(CC=C(C)CCC=C(C)C)c(O)c(Cc2c(O)c(C)c(C)oc2=O)c1O (configuration not stated)
IC50 (Leishmania donovani): 4.4 µM
Ratio IC50 [1]: 11.1
IC50 (L6): 48.3 µM
selectivity ratio [2]: 7.7
